From ChEMBL document CHEMBL3576847, “Discovery of 1-(3,3-dimethylbutyl)-3-(2-fluoro-4-methyl-5-(7-methyl-2-(methylamino)pyrido[2,3-d]pyrimidin-6-yl)phenyl)urea (LY3009120) as a pan-RAF inhibitor with minimal paradoxical activation and activity against BRAF or RAS mutant tumor cells” (J Med Chem, 2015)
≈ marks a conversion by molar mass, not a printed value. Calls of active or inactive are those of the source. The calls are words filed in the database; no cut-off is given here.

Columns and labels:
[1] = biological target: T1, Serine/threonine-protein kinase B-raf (Homo sapiens, UniProt P15056, V600E); test: Inhibition of recombinant BRAF V600E mutant (unknown origin) assessed as ADP formation measured for 5 hrs by pyruvate kinase/lactate dehydrogenase coupled assay in presence of ATP, MEK1, NADH
T1 sequence (P15056 2-766 V600E limits assumed): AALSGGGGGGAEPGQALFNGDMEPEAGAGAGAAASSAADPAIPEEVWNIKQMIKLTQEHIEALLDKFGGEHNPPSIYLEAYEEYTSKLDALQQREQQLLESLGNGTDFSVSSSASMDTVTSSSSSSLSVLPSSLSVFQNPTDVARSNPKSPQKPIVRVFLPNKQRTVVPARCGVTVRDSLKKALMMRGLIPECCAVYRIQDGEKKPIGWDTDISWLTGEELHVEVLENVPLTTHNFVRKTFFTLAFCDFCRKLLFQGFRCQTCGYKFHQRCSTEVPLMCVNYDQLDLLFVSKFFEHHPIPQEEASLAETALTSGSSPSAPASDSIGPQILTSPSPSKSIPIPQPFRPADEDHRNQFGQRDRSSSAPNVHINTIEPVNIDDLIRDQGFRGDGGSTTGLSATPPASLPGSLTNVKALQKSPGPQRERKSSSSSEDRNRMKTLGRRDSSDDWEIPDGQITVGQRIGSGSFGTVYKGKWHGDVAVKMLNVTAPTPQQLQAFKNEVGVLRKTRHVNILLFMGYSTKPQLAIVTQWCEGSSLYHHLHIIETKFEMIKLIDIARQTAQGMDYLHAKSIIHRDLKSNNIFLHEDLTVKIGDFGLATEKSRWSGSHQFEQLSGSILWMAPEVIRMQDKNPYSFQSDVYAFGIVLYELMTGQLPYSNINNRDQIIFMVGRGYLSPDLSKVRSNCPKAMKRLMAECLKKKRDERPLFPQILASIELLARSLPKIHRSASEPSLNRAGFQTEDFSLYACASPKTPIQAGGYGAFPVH

[2] = biological target: Serine/threonine-protein kinase B-raf (Homo sapiens, UniProt P15056); test: Inhibition of wild type BRAF (unknown origin) assessed as ADP formation measured for 5 hrs by pyruvate kinase/lactate dehydrogenase coupled assay in presence of ATP, MEK1, NADH
Chain of Serine/threonine-protein kinase B-raf (Homo sapiens, UniProt P15056) (P15056 whole entry): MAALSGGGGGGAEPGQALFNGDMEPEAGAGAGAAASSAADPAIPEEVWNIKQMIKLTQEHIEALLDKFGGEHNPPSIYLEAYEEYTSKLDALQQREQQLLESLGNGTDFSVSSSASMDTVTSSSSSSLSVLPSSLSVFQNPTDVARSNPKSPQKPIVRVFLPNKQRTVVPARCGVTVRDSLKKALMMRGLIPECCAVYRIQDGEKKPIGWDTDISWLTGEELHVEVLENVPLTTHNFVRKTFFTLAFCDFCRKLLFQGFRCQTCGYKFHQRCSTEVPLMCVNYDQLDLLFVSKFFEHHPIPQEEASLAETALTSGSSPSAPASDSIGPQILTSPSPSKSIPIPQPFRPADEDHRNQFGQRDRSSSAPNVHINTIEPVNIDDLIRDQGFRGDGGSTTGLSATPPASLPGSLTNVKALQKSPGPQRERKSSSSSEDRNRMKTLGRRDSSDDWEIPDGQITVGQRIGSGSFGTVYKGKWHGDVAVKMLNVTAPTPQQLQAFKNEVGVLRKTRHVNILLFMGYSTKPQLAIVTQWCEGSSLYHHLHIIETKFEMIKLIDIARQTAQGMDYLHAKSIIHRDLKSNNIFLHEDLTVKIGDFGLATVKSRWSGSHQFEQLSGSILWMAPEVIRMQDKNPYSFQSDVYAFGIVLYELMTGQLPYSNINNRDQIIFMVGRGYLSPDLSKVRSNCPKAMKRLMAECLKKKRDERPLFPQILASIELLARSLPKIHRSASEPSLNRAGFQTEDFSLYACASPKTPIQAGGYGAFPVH

[3] = biological target: RAF proto-oncogene serine/threonine-protein kinase (Homo sapiens, UniProt P04049); test: Inhibition of wild type CRAF (unknown origin) assessed as ADP formation measured for 5 hrs by pyruvate kinase/lactate dehydrogenase coupled assay in presence of ATP, MEK1, PEP, NADH
Chain of RAF proto-oncogene serine/threonine-protein kinase (P04049 whole entry): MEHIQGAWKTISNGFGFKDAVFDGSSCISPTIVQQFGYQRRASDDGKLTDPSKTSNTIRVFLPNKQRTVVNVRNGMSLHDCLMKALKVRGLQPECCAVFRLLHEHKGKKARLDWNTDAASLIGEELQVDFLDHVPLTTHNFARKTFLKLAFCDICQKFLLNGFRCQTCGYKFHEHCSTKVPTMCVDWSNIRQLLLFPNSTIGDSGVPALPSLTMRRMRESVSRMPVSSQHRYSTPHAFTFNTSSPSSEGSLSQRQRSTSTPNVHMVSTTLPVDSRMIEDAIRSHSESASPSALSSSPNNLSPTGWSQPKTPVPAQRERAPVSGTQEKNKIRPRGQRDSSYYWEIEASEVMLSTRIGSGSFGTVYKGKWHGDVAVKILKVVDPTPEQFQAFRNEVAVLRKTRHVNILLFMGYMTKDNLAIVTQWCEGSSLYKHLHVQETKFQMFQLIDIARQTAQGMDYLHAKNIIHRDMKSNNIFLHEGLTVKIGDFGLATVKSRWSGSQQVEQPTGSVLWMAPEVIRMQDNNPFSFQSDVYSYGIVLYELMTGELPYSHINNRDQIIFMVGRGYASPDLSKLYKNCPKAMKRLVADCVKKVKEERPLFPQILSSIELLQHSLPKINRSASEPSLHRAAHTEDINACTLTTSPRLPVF

[4] = biological target: T1, Serine/threonine-protein kinase B-raf; test: Inhibition of BRAF V600E mutant in human A375 cells assessed as inhibition of ERK phosphorylation measured after 72 hrs by ELISA assay; format: cell-based, A-375
GTPase KRas = GTPase KRas (Homo sapiens, UniProt P01116, G13D); test: Inhibition of KRAS G13D mutant in human HCT116 cells assessed as inhibition of ERK phosphorylation by ELISA; format: cell-based, HCT-116
Chain of GTPase KRas (P01116 whole entry G13D): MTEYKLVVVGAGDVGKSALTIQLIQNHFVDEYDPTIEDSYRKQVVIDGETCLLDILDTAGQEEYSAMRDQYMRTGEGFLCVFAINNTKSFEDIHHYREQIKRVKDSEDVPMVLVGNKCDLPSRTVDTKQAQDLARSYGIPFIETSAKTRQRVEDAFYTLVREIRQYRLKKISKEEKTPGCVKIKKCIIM
Outline: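 HCT116 cells (KRAS G13D, BRAF WT; RAF signalling via CRAF) were treated with compound, and the change in cellular phospho-ERK was measured. IC50 was taken as the concentration inhibiting phospho-ERK.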

[5] = biological target: Vascular endothelial growth factor receptor 2 (Homo sapiens, UniProt P35968); test: Inhibition of KDR (unknown origin)
Chain of Vascular endothelial growth factor receptor 2 (P35968 whole entry): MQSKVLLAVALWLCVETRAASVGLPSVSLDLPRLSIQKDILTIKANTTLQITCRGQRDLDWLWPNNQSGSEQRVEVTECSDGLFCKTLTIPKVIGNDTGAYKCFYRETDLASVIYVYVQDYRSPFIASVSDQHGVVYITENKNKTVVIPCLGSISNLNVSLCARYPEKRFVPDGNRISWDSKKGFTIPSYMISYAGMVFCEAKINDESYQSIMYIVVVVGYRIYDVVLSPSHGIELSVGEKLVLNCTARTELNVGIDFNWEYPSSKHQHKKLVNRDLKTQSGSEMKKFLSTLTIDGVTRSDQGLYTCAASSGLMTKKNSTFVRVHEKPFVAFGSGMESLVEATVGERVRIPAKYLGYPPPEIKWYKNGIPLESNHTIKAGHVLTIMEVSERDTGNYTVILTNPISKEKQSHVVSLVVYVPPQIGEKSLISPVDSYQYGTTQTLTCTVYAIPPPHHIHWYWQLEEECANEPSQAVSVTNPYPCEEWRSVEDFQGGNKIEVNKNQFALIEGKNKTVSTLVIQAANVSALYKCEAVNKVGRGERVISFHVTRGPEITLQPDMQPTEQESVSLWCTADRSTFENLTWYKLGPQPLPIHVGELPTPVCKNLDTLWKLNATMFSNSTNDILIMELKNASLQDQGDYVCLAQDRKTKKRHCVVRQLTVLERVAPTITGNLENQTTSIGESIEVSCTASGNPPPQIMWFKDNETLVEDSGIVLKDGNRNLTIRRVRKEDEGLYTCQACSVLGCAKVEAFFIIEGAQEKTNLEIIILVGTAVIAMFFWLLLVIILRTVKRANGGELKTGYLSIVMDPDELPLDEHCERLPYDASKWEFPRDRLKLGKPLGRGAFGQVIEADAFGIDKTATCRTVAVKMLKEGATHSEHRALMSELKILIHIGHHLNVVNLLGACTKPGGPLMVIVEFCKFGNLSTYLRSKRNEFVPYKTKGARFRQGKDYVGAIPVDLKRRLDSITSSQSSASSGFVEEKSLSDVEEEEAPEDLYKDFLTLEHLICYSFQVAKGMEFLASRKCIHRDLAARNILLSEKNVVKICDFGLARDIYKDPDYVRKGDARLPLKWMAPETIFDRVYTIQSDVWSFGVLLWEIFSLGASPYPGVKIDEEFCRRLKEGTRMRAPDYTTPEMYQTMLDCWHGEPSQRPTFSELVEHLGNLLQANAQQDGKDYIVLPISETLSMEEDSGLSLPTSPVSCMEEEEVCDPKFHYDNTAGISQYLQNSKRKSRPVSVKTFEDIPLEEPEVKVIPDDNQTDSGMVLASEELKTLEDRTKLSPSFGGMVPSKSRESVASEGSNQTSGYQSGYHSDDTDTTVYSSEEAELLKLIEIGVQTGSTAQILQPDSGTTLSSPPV

[6] = biological target: Dual specificity mitogen-activated protein kinase kinase; MEK1/2 (Homo sapiens, UniProt P36507+Q02750); test: Inhibition of MEK (unknown origin)
[7] = Oral bioavailability in rat administered as suspension; format: ADME, organism-based; details: in vivo
[8] = Clearance in iv dosed rat administered as suspension; format: ADME, organism-based; details: in vivo
A-375 [9] = test: cells; details: Homo sapiens, A-375, 72 h
HCT-116 [10] = test: cells; details: Homo sapiens, HCT-116, 67 h
Mus musculus [11] = test: In vivo inhibition of BRAF V600E mutant in human A375 cells xenografted in po dosed athymic nu/nu mouse assessed as plasma concentration required to inhibit ERK phosphorylation by 50%; format: functional, A-375
Mus musculus [12] = test: In vivo inhibition of BRAF V600E mutant in human A375 cells xenografted in po dosed athymic nu/nu mouse assessed as inhibition of ERK phosphorylation by ELISA; format: functional
Mus musculus [13] = test: In vivo inhibition of BRAF V600E mutant in human A375 cells xenografted in po dosed athymic nu/nu mouse assessed as inhibition of MEK phosphorylation by ELISA; format: functional, organism-based; details: A-375
Mus musculus [14] = test: In vivo inhibition of BRAF V600E mutant in human A375 cells xenografted in po dosed athymic nu/nu mouse assessed as plasma concentration required to inhibit ERK phosphorylation by 80%; format: functional, A-375
A-375 [15] = test: Antitumor activity against human A375 cells expressing BRAF V600E mutant xenografted in athymic nu/nu mouse assessed as tumor regression at 20 to 30 mg/kg, po bid administered for 15 days; format: functional, organism-based
Outline: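 Mice bearing A375 (BRAF V600E) or HCT116 (KRAS mutant) xenografts were dosed orally b.i.d. for 15 days. Doses were 20 and 30 mg/kg for A375 and 40 mg/kg for HCT116. Tumor volume and body weight were monitored.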

Mus musculus [16] = test: Toxicity in athymic nu/nu mouse xenografted with human A375 cells expressing BRAF V600E mutant assessed as body weight loss at 20 to 30 mg/kg, po bid administered for 15 days; format: organism-based, A-375; details: in vivo, 360 h
Outline: (§1)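 Nude mice bearing A375 (BRAF V600E) or HCT116 (KRAS mutant) xenografts given oral b.i.d. doses, 20 and 30 mg/kg (A375) or 40 mg/kg (HCT116), for 15 days; body weight monitored.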

Mus musculus [17] = test: Toxicity in athymic nu/nu mouse xenografted with human HCT116 cells expressing KRAS mutant assessed as body weight loss at 40 mg/kg, po bid administered for 15 days; format: organism-based, HCT-116; details: in vivo, 360 h; outline: as §1
[18] = Paradoxical activation of RAS/RAF/MEK signaling pathway in human HCT116 cells expressing wild type BRAF assessed as ERK phosphorylation at <100 nM; format: cell-based; details: HCT-116
[19] = Paradoxical activation of RAS/RAF/MEK signaling pathway in human HCT116 cells expressing wild type BRAF assessed as ERK phosphorylation at >100 nM; format: cell-based; details: HCT-116
HCT-116 [20] = test: Antitumor activity against human HCT116 cells expressing KRAS mutant xenografted in athymic nu/nu mouse at 40 mg/kg, po bid administered for 15 days
[21] = biological target: Serine/threonine-protein kinase A-Raf (Homo sapiens, UniProt P10398); test: Competitive binding affinity to ARAF in human A375 cells after 15 mins in presence of ATP analogue; format: cell-based, A-375
Chain of Serine/threonine-protein kinase A-Raf (P10398 whole entry): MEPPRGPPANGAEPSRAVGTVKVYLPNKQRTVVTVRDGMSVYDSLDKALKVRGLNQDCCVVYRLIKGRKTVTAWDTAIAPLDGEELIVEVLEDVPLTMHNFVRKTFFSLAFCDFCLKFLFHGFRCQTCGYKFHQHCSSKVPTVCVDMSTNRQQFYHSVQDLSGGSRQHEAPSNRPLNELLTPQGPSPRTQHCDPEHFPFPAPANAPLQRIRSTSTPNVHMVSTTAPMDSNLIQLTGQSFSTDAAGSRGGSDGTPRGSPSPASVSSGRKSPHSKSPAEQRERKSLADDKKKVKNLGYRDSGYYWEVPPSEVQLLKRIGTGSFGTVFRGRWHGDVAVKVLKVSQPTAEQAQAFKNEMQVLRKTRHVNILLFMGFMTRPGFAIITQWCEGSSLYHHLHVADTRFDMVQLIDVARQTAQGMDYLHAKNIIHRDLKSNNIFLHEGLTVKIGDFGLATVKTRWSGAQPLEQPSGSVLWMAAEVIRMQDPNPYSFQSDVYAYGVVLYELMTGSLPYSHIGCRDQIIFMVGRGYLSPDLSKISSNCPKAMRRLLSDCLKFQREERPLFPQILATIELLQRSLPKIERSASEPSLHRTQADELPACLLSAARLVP

[22] = Paradoxical activation of RAS/RAF/MEK signaling pathway in human HCT116 cells expressing wild type BRAF assessed as ERK phosphorylation at 0.34 to 20000 nM; format: cell-based; details: HCT-116
[23] = Clearance in po dosed rat administered as suspension; format: ADME, organism-based; details: in vivo
[24] = Clearance in po dosed dog administered as suspension; format: ADME, organism-based, Canis lupus familiaris; details: in vivo
[25] = Oral bioavailability in dog administered as suspension; format: ADME, organism-based, Canis lupus familiaris; details: in vivo
[26] = Solubility of the compound in simulated fed intestinal fluid; format: ADME
[27] = Solubility of the compound in simulated fasted intestinal fluid; format: ADME

Structure (SMILES) | IC50 [1] [nM] | IC50 [2] [nM] | IC50 [3] [nM] | IC50 [4] [nM] | IC50 (GTPase KRas) [nM] | IC50 [5] [nM] | IC50 [6] [nM] | bioavailability [7] [%] | IC50 (A-375 [9]) [nM] | IC50 (HCT-116 [10]) [nM] | IC50 [21] [nM] | other results
CNc1cc2nc(C)c(-c3cc(NC(=O)NCCC(C)(C)C)c(F)cc3C)cc2cn1 | 18 | 28 | 5.6 | 47 | 120 | 170 | 5900 | 30 | 11 | 320 | – | clearance [8]: 3.36 mL/min/kg
CNc1cc2nc(C)c(-c3cc(NC(=O)NC[C@@H](O)C(C)(C)C)c(F)cc3C)cc2cn1 | 7.7 | 39 | 7.2 | 22 | 160 | 750 | 15000 | – | 10 | 174 | – | Activity (Mus musculus [11]): 3.1 µM; inhibition (Mus musculus [12]; A-375): Dose-dependent effect; ED50 (Mus musculus [12]; A-375, po): 1.7 mg/kg; ED80 (Mus musculus [12]; A-375, po): 5.7 mg/kg; inhibition (Mus musculus [13]): Dose-dependent effect; INH (Mus musculus [14]): 7661 ng/mL; Activity (A-375 [15]): Active; Activity (Mus musculus [16]): Non-toxic; Activity (Mus musculus [17]): Non-toxic; Activity [18]: Active; Activity [19]: inactive; Activity (HCT-116 [20]): Active
CCCS(=O)(=O)Nc1ccc(F)c(C(=O)c2c[nH]c3ncc(-c4ccc(Cl)cc4)cc23)c1F [VEMURAFENIB] | – | – | – | – | 16600 | 360 | 1500 | – | 170 | > 10000 | 950 | Activity [22]: Active
CC(C)(C)c1nc(-c2cccc(NS(=O)(=O)c3c(F)cccc3F)c2F)c(-c2ccnc(N)n2)s1 [DABRAFENIB] | – | – | – | – | 5880 | – | – | – | – | – | 26 | –
CNc1cc2c(cn1)cc(-c1ccc(F)c(NC(=O)Nc3cc(C(C)(C)C)no3)c1)c(=O)n2[C@H]1CCOC1 | 1 | 18 | 3.1 | 6.8 | 57 | 0.46 | 2900 | < 10 | 6.1 | 32 | – | CL/F [23]: 50 mL/min/kg; CL/F [24]: 6 mL/min/kg; bioavailability [25]: < 10%; solubility [26]: 2 µg/mL (≈ 3.84 µM); solubility [27]: 1 µg/mL (≈ 1.92 µM)
CNc1ncc2cc(-c3cc(NC(=O)NCCC(C)(C)C)c(F)cc3C)cnc2n1 | 2 | 4.4 | 1.2 | 27 | 16 | 1900 | > 20000 | – | 18 | 110 | – | –
